The nature of data set [1]: Antiproliferative activity against human CCRF-CEM/VBL cells assessed as reduction in cell viability after 72 hrs by MTS assay. Format: functional, cell-based. In outline: (§1)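 Cells plated at 2000/well, cultured overnight, then exposed to a range of compound concentrations for 72 h. MTS reagent added for 1–4 h at 37 °C and absorbance read at 490 nm. Cultured in RPMI 1640 or DMEM with 10% heat-inactivated FBS under 5% CO2. Data are the mean of three determinations.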
(In general: Tetrazolium assays rely on reduction of a dye to a coloured formazan, in cell work by metabolically active cells.)

Data set [2] in a line: Selectivity index, ratio of IC50 for human CCRF-CEM/VBL cells to IC50 for human CCRF-CEM cells. Format: functional.
Data set [3] concerns NCI-H1975. Nature of the data set: Antiproliferative activity against human NCI-H1975 cells assessed as reduction in colony formation after 14 days by crystal violet staining based assay. Format: functional, cell-based. In a few lines: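 Seeded at 1000 cells/well, cultured overnight, then treated with 12.5–200 nM for 14 days. Colonies fixed in 3.7% paraformaldehyde, stained with 0.04% crystal violet and dissolved in DMSO, then absorbance read at 590 nm. Mean ± SD.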

The test system of data set [4] is CL1-0. As to the kind of experiment: Induction of morphological changes in human CL1-0 cells assessed as disruption of mitotic spindle arrangement at 20 nM after 6 hrs by DAPI staining based confocal microscopic analysis. In kind it is functional, cell-based. In a few lines:
(§2)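 Cells exposed for 6 h, fixed in 3.7% paraformaldehyde, permeabilized with 0.1% Triton X-100. Stained with anti-α-tubulin (1:1000) overnight at 4 °C, FITC secondary 1 h at 37 °C, nuclei counterstained with DAPI. Imaged by confocal laser scanning microscopy.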

Another data set has as its system Hs-578T. As to the kind of experiment: Antiproliferative activity against human Hs578T cells assessed as reduction in cell viability after 72 hrs by MTS assay. In kind it is functional, cell-based. In outline:
as §1

The subject of data set [5] is NCI-H1975. As to the kind of experiment: Induction of apoptosis in human NCI-H1975 cells assessed as PARP cleavage at 40 nM by immunoblotting analysis. Format: functional, cell-based. Conditions: TDE = time-dependent effect. (Immunoblotting shows a protein as a band on a membrane.)
A short description of data set [6]: Antiproliferative activity against human KBtax cells assessed as reduction in cell viability after 72 hrs by MTS assay. Format: functional, cell-based. In outline:
as §1

Data set [7] concerns CL1-0. As to the kind of experiment: Induction of mitotic arrest in human CL1-0 cells assessed as increase in phospho-histone H3 expression at 20 to 40 nM after 24 hrs by immunoblotting analysis. In kind it is functional, cell-based.
The nature of data set [8]: Selectivity index, ratio of IC50 for human KBtax cells to IC50 for human KB cells. Format: functional.
The test system of the next data set is BT-549. Nature of the data set: Antiproliferative activity against human BT549 cells assessed as reduction in cell viability after 72 hrs by MTS assay. The conditions noted are these: BT-549, 72 h. In kind it is functional, cell-based. In outline: as §1
A further data set has as its system MDA-MB-231. Nature of the data set: Antiproliferative activity against human MDA-MB-231 cells assessed as reduction in cell viability after 72 hrs by MTS assay. In kind it is functional, cell-based. The conditions noted are these: MDA-MB-231, 72 h. In outline: as §1
Data set [9] deals with T1, Tubulin (Homo sapiens) (UniProt P68371+Q9H4B7+P0DPH7+P68366+Q13509+Q71U36+P04350+Q3ZCM7+P07437+P68363+Q9BQE3+Q6PEY2+Q13885+Q9BVA1+Q9BUF5). As to the kind of experiment: Inhibition of microtubule polymerization in human NCI-H1975 cells at 40 nM after 1 hr followed by exposure to cold and measured at 5 to 60 mins immunofluorescence based assay. In kind it is cell-based. In a few lines:
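H1975 cells pretreated with 40 nM for 1 h, held cold for 30 min, then returned to 37 °C for varying times. Fixed and stained for α-tubulin by immunofluorescence with DAPI counterstain, then imaged by confocal microscopy.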

The test system of data set [10] is NCI-H1975. Nature of the data set: Induction of apoptosis in human NCI-H1975 cells assessed as caspase 8 activation at 40 to 80 nM after 24 hrs by immunoblotting analysis. Format: functional, cell-based.
Data set [11] has as its system CL1-0. Nature of the data set: Induction of apoptosis in human CL1-0 cells assessed as bax protein expression after 24 hrs by immunoblotting analysis. In kind it is functional, cell-based.
Data set [12] can be described thus: Selectivity index, ratio of IC50 for human KB/VCR cells to IC50 for human KB cells. In kind it is functional.
Data set [13] is described as follows: Cytotoxicity against human NHFB cells assessed as reduction in cell viability after 72 hrs by MTS assay. Format: cell-based. In a few lines:
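Cells plated at 2000 per well, cultured overnight, then exposed to a range of compound concentrations for 72 h. MTS reagent added, 1–4 h at 37 °C, absorbance read at 490 nm. Mean of three determinations.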

The next data set concerns the target Tubulin (Sus scrofa) (UniProt P02554+P02550). As to the kind of experiment: Inhibition of porcine tubulin polymerization assessed as inhibition of formation of microtubule asters in centrosome after 8 mins immunofluorescence assay. In kind it is protein assay. In outline: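 Purified centrosomes incubated with compound, then with porcine tubulin in 80 mM PIPES, 1 mM MgCl2, 1 mM EGTA, 1 mM GTP, pH 6.8 for 8 min at 37 °C. Asters fixed in 1% glutaraldehyde and stained for α-tubulin. Fiber length measured on 20 asters per group; mean ± SD.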

In data set [14] the test system is NCI-H1975. Nature of the data set: Antitumour activity against human NCI-H1975 cells xenografted in Balb/c mouse assessed as reduction in tumour size at 4 mg/kg, ip administered 3 times per week and measured on day 25 (reference value: 1749 +/- 234.5 mm3). In kind it is functional.
For the next data set, the system named is HCT-116. Nature of the data set: Antiproliferative activity against human HCT116 cells assessed as reduction in cell viability after 72 hrs by MTS assay. Format: functional, cell-based. The conditions noted are these: HCT-116, 72 h. In a few lines: as §1
The next data set relates to KB. Nature of the data set: Antiproliferative activity against human KB cells assessed as reduction in cell viability after 72 hrs by MTS assay. Format: functional, cell-based. In outline: as §1
Data set [15] can be described thus: Antiproliferative activity against human 37T cells assessed as reduction in cell viability after 72 hrs by MTS assay. In kind it is functional, cell-based. In a few lines:
as §1

Data set [16] has as its system NCI-H1975. As to the kind of experiment: Antiproliferative activity against human NCI-H1975 cells assessed as reduction in cell viability after 72 hrs by MTS assay. The conditions noted are these: NCI-H1975, 72 h. Format: functional, cell-based. In outline: as §1
Data set [17] deals with CL1-0. As to the kind of experiment: Induction of apoptosis in human CL1-0 cells assessed as increase in cytochrome c level in cytosol at 20 to 40 nM after 24 hrs by immunoblotting analysis. Format: functional, cell-based.
A short description of data set [18]: Antiproliferative activity against human OECM1 cells assessed as reduction in cell viability after 72 hrs by MTS assay. In kind it is functional, cell-based. Conditions: OECM1, 72 h. In a few lines:
as §1

For another data set, the system named is CCRF-CEM. Nature of the data set: Antiproliferative activity against human CCRF-CEM cells assessed as reduction in cell viability after 72 hrs by MTS assay. In kind it is functional, cell-based. In outline: as §1
In data set [19] the test system is NCI-H1975. Nature of the data set: Induction of mitotic arrest in human NCI-H1975 cells assessed as increase in phospho-histone H3 expression at 40 to 80 nM after 24 hrs by immunoblotting analysis. Format: functional, cell-based.
In data set [20] the test system is NCI-H1975. As to the kind of experiment: Induction of apoptosis in human NCI-H1975 cells assessed as cleaved caspase 9 after 24 hrs by immunoblotting analysis. Format: functional, cell-based.
Data set [21] can be described thus: Antiproliferative activity against human KB/VCR cells assessed as reduction in cell viability after 72 hrs by MTS assay. Format: functional, cell-based. In outline:
as §1

For another data set, the species on record is Homo sapiens. As to the kind of experiment: Induction of apoptosis in human KBtax cells assessed as PARP cleavage at 30 to 60 nM after 24 hrs by immunoblotting analysis. Format: functional, cell-based.
Data set [22] has as its target T1, Tubulin (Homo sapiens). As to the kind of experiment: Inhibition of microtubule polymerization in human KBtax cells at 30 nM after 6 hrs by DAPI staining based scanning confocal microscopic analysis. Format: cell-based. In outline:
as §2

Data set [23] in a line: Toxicity in Balb/c mouse xenografted with human KBtax cells assessed as serum creatinine level at 8 mg/kg, ip administered 3 times per week and measured after 21 days (reference value: 0.22 +/- 0.02 mg/dl). In kind it is organism-based. The conditions noted are these: in vivo, 504 h.

The source made the active and inactive calls. The rule behind the calls is not given here.

Tubulin (Sus scrofa), sequence (P02550 whole entry, looked up): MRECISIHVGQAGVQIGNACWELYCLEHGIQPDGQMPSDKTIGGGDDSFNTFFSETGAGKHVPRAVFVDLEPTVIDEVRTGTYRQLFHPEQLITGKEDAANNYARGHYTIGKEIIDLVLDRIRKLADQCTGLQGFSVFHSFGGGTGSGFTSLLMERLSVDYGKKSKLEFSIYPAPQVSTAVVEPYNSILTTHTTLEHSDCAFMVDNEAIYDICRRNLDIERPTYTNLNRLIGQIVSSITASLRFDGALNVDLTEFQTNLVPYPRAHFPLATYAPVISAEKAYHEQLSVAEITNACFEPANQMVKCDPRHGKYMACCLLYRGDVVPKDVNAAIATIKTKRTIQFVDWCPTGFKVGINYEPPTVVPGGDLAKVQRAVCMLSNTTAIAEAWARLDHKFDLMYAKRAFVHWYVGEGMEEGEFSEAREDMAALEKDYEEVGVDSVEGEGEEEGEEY
Tubulin (Sus scrofa), sequence (P02554 whole entry, looked up): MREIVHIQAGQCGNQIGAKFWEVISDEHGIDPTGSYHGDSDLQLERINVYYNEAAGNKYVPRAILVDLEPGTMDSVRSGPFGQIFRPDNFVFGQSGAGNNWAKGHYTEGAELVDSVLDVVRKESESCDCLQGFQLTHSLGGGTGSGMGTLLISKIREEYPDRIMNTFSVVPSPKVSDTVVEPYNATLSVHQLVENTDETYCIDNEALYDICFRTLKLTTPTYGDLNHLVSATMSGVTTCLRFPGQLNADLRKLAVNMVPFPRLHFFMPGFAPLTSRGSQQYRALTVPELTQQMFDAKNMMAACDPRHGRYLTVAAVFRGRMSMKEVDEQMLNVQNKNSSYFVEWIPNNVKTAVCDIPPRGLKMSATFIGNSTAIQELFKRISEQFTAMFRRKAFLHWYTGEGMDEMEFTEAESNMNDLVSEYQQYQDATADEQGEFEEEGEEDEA

Take `CCOC(=O)c1ccc2nc(-c3ccccc3)cc(O)c2c1`: the 50% inhibitory concentration (IC50) was 44 nM in [1]; 41 nM in the data set on Hs-578T; 30 nM in [6]; 33 nM in the data set with BT-549; 55 nM in the data set on MDA-MB-231; over 10000 nM in data set [13]. Moreover, the IC50 with HCT-116 amounted to 50 nM; in the data set on KB, 37 nM; in data set [15], 34 nM; in the data set on NCI-H1975 [16], 33 nM; in data set [18], 52 nM; in the data set with CCRF-CEM it was 45 nM. Further, in [21], the IC50 is 37 nM. The “Ratio IC50” value stood at 0.97 in [2], 0.81 in [8] and 1 in data set [12]. For the same molecule, the outcome in the data set on NCI-H1975 [3], with CL1-0 [4], in the data set on CL1-0 [7], at Tubulin (Homo sapiens) [9], in the data set with CL1-0 [17] and in the data set on NCI-H1975 [19] was Active. For the same molecule, the Activity result was “Tde” in the data set with NCI-H1975 [5], “Dose-dependent effect” in the data set on CL1-0 [11], 871.3 mm3 with NCI-H1975 [14] and “Dose-dependent effect” with NCI-H1975 [20]. For the same molecule, in the data set on NCI-H1975 [10], the outcome was inactive. The inhibition entry on Tubulin (Sus scrofa) is “Active”.
Take `CCOC(=O)c1ccc2[nH]c(-c3cccc(F)c3)cc(=O)c2c1`: the IC50 in data set [1] worked out at 16 nM; in the data set with Hs-578T it was 34 nM; in [6] it was 30 nM; in the data set on BT-549, 21 nM; with MDA-MB-231, 35 nM; with KB, 34 nM. For the same molecule, the IC50 in data set [15] amounted to 22 nM; with NCI-H1975 [16], 24 nM; in the data set with CCRF-CEM it was 20 nM; in data set [21], 35 nM. The results for the “Ratio IC50” value in data set [2], in data set [8] and in data set [12] were 0.8, 0.88 and 1, respectively. Besides, the outcome in the data set listed under Homo sapiens was Active. Further, the inhibition entry on Tubulin (Homo sapiens) [22] is “Active”. For the same molecule, in data set [23], the Activity turned out to be 0.26 mg/dL.

The IC50 is the concentration at which inhibition is half-maximal.
